Measured values pooled from the literature.
Each line is one published result; the experiments were not run side by side.
EGFR A750P/del747-749: Epidermal growth factor receptor (EGFR, Homo sapiens, UniProt P00533, A750P/del747-749)
EGFR L858R: Epidermal growth factor receptor (EGFR, Homo sapiens, UniProt P00533, L858R)
EGFR L861Q: Epidermal growth factor receptor (EGFR, Homo sapiens, UniProt P00533, L861Q)
EGFR del747-752/P753S: Epidermal growth factor receptor (EGFR, Homo sapiens, UniProt P00533, del747-752/P753S)
EGFR G719S: Epidermal growth factor receptor (EGFR, Homo sapiens, UniProt P00533, G719S)
EGFR del747-750/T751S: Epidermal growth factor receptor (EGFR, Homo sapiens, UniProt P00533, del747-750/T751S)
EGFR L858R/T790M: Epidermal growth factor receptor (EGFR, Homo sapiens, UniProt P00533, L858R/T790M)

SMILES	target	assay	setting	remaining binding [%]
C[C@H](c1ccnc(Nc2nc3ccc(-c4cc(N(C)C)ncn4)cc3[nH]2)c1)N1CCN(C(=O)CC(F)(F)F)CC1	EGFR A750P/del747-749	cell-free assay, competition with immobilised ligand	0.1 µM	89
N#Cc1ccccc1CSc1nnc2c(n1)[nH]c1ccccc12	EGFR L858R	binding, competition with immobilised ligand	10 µM	100
CN(C)c1nccc(-c2cnc3ncccn23)n1	EGFR L861Q	binding	1 µM	90
CCC(=N\O)/C(C)=C/c1ccc(F)cc1	EGFR L858R	cell-free assay, competition with immobilised ligand	1 µM	65
CN1CCN(c2ccc(Nc3nccc(-c4ccccc4)n3)cc2C(F)(F)F)CC1	Epidermal growth factor receptor (EGFR, Homo sapiens, UniProt P00533, del752-759)	binding	10 µM	100
Cc1c(NC(=O)c2cc(C(N)=O)nc3cc(F)ccc23)c(C(F)(F)F)nn1Cc1ccc(C(C)(C)C)cc1	EGFR A750P/del747-749	cell-free assay, competition with immobilised ligand	1 µM	100
CNC(=O)[C@@H]1CC[C@@H](n2c(-c3ccc4cnccc4c3)nc3ccc(C(=O)NCc4cccc(C(N)=O)c4)cc32)C1	Epidermal growth factor receptor (EGFR, Homo sapiens, UniProt P00533, G719C)	binding, competition with immobilised ligand	1 µM	100
O=C(c1ccc(Nc2ncc(Cl)c(-c3cc4ccccc4s3)n2)cc1)N1CCC(N2CCCC2)CC1	EGFR del747-752/P753S	binding, competition with immobilised ligand	1 µM	79
C[C@H](c1ccc(F)cc1)N(Cc1cccc(C(=O)O)c1)C(=O)c1cnc2ccccc2c1	EGFR G719S	cell-free assay, competition with immobilised ligand	1 µM	100
C[C@@H]1CCN(c2nccc(-c3cnn4ncccc34)n2)C1	EGFR L858R	binding	1 µM	93
CC(C)(O)c1cncc(-c2nc3ccc(F)cc3n2C2CC2)c1	EGFR L861Q	cell-free assay, competition with immobilised ligand	1 µM	100
c1cnn2ncc(-c3ccnc(N4CCC45COC5)n3)c2c1	Epidermal growth factor receptor (EGFR, Homo sapiens, UniProt P00533, del746-750)	binding	1 µM	89
C[C@@H]1CN(c2cc(-c3nn(C)c4ccc(OC5(C)CC5)cc34)ncn2)C[C@H](C)O1	EGFR L858R	cell-free assay, competition with immobilised ligand	1 µM	95
Cc1cnc(Nc2ccc(C(=O)N3CCC(N4CCCC4)CC3)cc2)nc1-c1cc2ccccc2s1	EGFR del747-750/T751S	binding, competition with immobilised ligand	1 µM	97
CN(CCCC(F)(F)F)c1nccc(-c2cnn3ncccc23)n1	EGFR L858R/T790M	binding	1 µM	100
COc1ncc2cc3ccccc3nc2c1C#N	Epidermal growth factor receptor (EGFR, Homo sapiens, UniProt P00533)	cell-free assay, competition with immobilised ligand	5 µM	94
O=C(c1ccc(Nc2nccc(-c3cc4ccccc4s3)n2)cc1)N1CCC(N2CCCC2)CC1	EGFR del747-750/T751S	binding, competition with immobilised ligand	1 µM	82
COc1cnc(Nc2cccc(S(N)(=O)=O)c2)nc1N1CCN(c2ccccc2)CC1	EGFR G719S	binding, competition with immobilised ligand	1 µM	100
O=C(Nc1c[nH]nc1C(=O)NC1CCNCC1)c1cc(F)cc(F)c1	EGFR del747-752/P753S	binding, competition with immobilised ligand	1 µM	100
c1cncc(-c2cccc(Nc3nccc(NC4CCCCC4)n3)c2)c1	EGFR L858R	binding, competition with immobilised ligand	10 µM	58
F[C@@H]1CCN(c2nccc(-c3cnn4ncccc34)n2)C1	EGFR L858R	binding	1 µM	89
CNC(=O)Nc1ccc2c(c1)[C@@]1(CC2)OC(=O)N(CC(=O)N(Cc2ccc(F)cc2)[C@@H](C)C(F)(F)F)C1=O	EGFR del747-752/P753S	cell-free assay, competition with immobilised ligand	1 µM	85
O=C(NCCCN1CCOCC1)c1ccc(Nc2ncc(Cl)c(-c3ccc(Cl)s3)n2)cc1	EGFR L858R/T790M	binding, competition with immobilised ligand	1 µM	55
CN(c1nccc(-c2cnn3ncccc23)n1)C1CC1	EGFR L858R/T790M	binding	1 µM	100
